The results in this text go back to ChEMBL document CHEMBL4428038, “Overcoming chloroquine resistance in malaria: Design, synthesis and structure-activity relationships of novel chemoreversal agents” (Eur J Med Chem, 2016).

Series [1] can be described thus: Inhibition of CRT CVIET haplotype mutant in chloroquine-resistant Plasmodium falciparum K1 isolate MRA-159 assessed as reversal of chloroquine resistance by measuring reduction in chloroquine IC50 relative to chloroquine alone. The essentials: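 Chloroquine IC50 was determined in the presence of a fixed 500 nM chemoreversal agent, against chloroquine alone. The RMI is the ratio of chloroquine IC50 with agent to chloroquine IC50 alone. Mean of n = 3; two-tailed t test versus chloroquine without agent.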

Series [2] concerns T1, Chloroquine resistance transporter (Plasmodium falciparum), Q9N623 [K76T].
T1 sequence (whole entry): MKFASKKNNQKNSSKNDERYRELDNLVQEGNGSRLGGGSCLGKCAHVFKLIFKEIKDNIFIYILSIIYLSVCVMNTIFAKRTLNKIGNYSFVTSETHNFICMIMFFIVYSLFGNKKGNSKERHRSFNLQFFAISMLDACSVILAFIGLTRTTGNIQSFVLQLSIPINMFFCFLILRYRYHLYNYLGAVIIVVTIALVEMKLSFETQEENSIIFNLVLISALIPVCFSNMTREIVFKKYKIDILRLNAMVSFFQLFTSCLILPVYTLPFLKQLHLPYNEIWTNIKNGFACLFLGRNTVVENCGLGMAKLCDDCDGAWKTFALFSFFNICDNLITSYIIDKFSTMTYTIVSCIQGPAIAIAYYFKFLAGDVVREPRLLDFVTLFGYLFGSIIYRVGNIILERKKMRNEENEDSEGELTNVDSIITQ
In words: Inhibition of CRT K76T mutant in chloroquine/artemisinin-resistant Plasmodium falciparum ARS272 assessed as reversal of chloroquine resistance by measuring reduction in chloroquine IC50 at 500 nM relative to chloroquine alone.

Series [3] deals with Plasmodium falciparum. In words: Intrinsic antimalarial activity against intermediate chloroquine-resistant Plasmodium falciparum 7G8 isolate MRA-154 harboring CRT SVMNT haplotype mutant assessed as reduction in parasite viability at 500 nM. The series is classed as functional, organism-based.
Series [4] relates to Plasmodium falciparum. Put plainly: Intrinsic antimalarial activity against chloroquine/artemisinin-resistant Plasmodium falciparum ARS233 harboring CRT K76T mutant assessed as reduction in parasite viability at 500 nM. It is filed as functional, organism-based.
Series [5] deals with Plasmodium falciparum. In words: Intrinsic antimalarial activity against chloroquine-resistant Plasmodium falciparum NHP4559 harboring CRT K76T mutant assessed as reduction in parasite viability at 500 nM. It is filed as functional, organism-based.
In series [6] the test system is T1, Chloroquine resistance transporter (Plasmodium falciparum), Q9N623 [K76T]. In words: Inhibition of CRT K76T mutant in chloroquine-resistant Plasmodium falciparum Dd2 isolate MRA-156 assessed as reversal of chloroquine resistance by measuring reduction in chloroquine IC50 at 500 nM relative to chloroquine alone.
For series [7], the system named is Plasmodium falciparum. In words: Intrinsic antimalarial activity against chloroquine-resistant Plasmodium falciparum K1 isolate MRA-159 harboring CRT CVIET haplotype mutant assessed as reduction in parasite viability at 500 nM. The series is classed as functional, organism-based.
The subject of series [8] is Plasmodium falciparum. Put plainly: Intrinsic antimalarial activity against chloroquine-sensitive Plasmodium falciparum 3D7 isolate MRA-102 assessed as reduction in parasite viability at 500 nM. It is filed as functional, organism-based.
Series [9] relates to Plasmodium falciparum K1. Put plainly: Inhibition of CRT CVIET haplotype mutant in Plasmodium falciparum K1 isolate MRA-159 infected in erythrocytes assessed as chloroquine-coumarin probe accumulation at 10 uM after 10 hrs by Hoechst 33342 staining based flow cytometry (reference value: 35.57 +/- 3.84%). It is filed as cell-based. More on the design: scale not given: the % may be the effect or the level left. The essentials:
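Infected erythrocyte cultures at 2.5% hematocrit and 7–12% parasitemia, synchronized to late-ring/early-trophozoite stage, were incubated with chloroquine-coumarin probe plus test agent for 10 h at 37 C. Cells were then washed, resuspended in PBS and read by flow cytometry (405 nm excitation, 450/50 filter). Hoechst-stained duplicate wells set parasitemia. Uptake = % infected erythrocytes fluorescent. Controls: PBS (negative), desipramine and parent compound (positive). ≥3 independent experiments; mean ± SEM.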
Background: Flow cytometry measures light scatter and fluorescence of single cells or particles in a stream.

In series [10] the test system is Plasmodium falciparum. Put plainly: Intrinsic antimalarial activity against chloroquine-sensitive Plasmodium falciparum HB3 isolate MRA-155 assessed as reduction in parasite viability at 500 nM. It is filed as functional, organism-based.
Series [11] has as its system Plasmodium falciparum. In words: Potentiation of chloroquine-induced antimalarial activity against chloroquine-sensitive Plasmodium falciparum HB3 isolate MRA-155 assessed as reduction in chloroquine IC50 at 500 nM relative to chloroquine alone. It is filed as functional.
Series [12] concerns T1, Chloroquine resistance transporter (Plasmodium falciparum), Q9N623 [K76T]. In words: Inhibition of CRT K76T mutant in chloroquine/artemisinin-resistant Plasmodium falciparum ARS233 assessed as reversal of chloroquine resistance by measuring reduction in chloroquine IC50 at 500 nM relative to chloroquine alone.
Series [13] deals with Plasmodium falciparum. Put plainly: Potentiation of chloroquine-induced antimalarial activity against chloroquine-sensitive Plasmodium falciparum 3D7 isolate MRA-102 assessed as reduction in chloroquine IC50 at 500 nM relative to chloroquine alone. The series is classed as functional.
For series [14], the system named is Plasmodium falciparum. In words: Intrinsic antimalarial activity against chloroquine/artemisinin-resistant Plasmodium falciparum ARS272 harboring CRT K76T mutant assessed as reduction in parasite viability at 500 nM. It is filed as functional, organism-based.
Series [15] deals with Plasmodium falciparum. In words: Intrinsic antimalarial activity against chloroquine-resistant Plasmodium falciparum Dd2 isolate MRA-156 harboring CRT K76T mutant assessed as reduction in parasite viability at 500 nM. The series is classed as functional, organism-based.
A short description of series [16]: Resistance index, ratio of chloroquine IC50 for intermediate chloroquine-resistant Plasmodium falciparum 7G8 isolate MRA-154 CRT SVMNT haplotype mutant to chloroquine IC50 for chloroquine-sensitive Plasmodium falciparum 3D7 isolate MRA-102 at 500 nM. The essentials:
(§1)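 Chloroquine IC50 was measured with the chemoreversal agent fixed at 500 nM in K1 or 7G8 and in sensitive 3D7 (means, n = 3). The resistance ratio is the chloroquine IC50 in K1 or 7G8 divided by the chloroquine IC50 in 3D7.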

In series [17] the test system is Plasmodium falciparum 7G8. In words: Inhibition of CRT SVMNT haplotype mutant in intermediate chloroquine-resistant Plasmodium falciparum 7G8 isolate MRA-154 t assessed as reversal of chloroquine resistance by measuring reduction in chloroquine IC50 at 500 nM relative to chloroquine alone.
A short description of series [18]: Resistance index, ratio of chloroquine IC50 for chloroquine-resistant Plasmodium falciparum K1 isolate MRA-159 CRT CVIET haplotype mutant to chloroquine IC50 for chloroquine-sensitive Plasmodium falciparum 3D7 isolate MRA-102 at 500 nM. The essentials:
as §1

Series [19] concerns T1, Chloroquine resistance transporter (Plasmodium falciparum), Q9N623 [K76T]. In words: Inhibition of CRT K76T mutant in chloroquine-resistant Plasmodium falciparum NHP4559 assessed as reversal of chloroquine resistance by measuring reduction in chloroquine IC50 at 500 nM relative to chloroquine alone.
Series [20] shares this test system. Put plainly: Inhibition of CRT K76T mutant in chloroquine/artemisinin-resistant Plasmodium falciparum NHP4773 assessed as reversal of chloroquine resistance by measuring reduction in chloroquine IC50 at 500 nM relative to chloroquine alone.
Series [21] concerns Plasmodium falciparum K1. In words: Inhibition of CRT CVIET haplotype mutant in chloroquine-resistant Plasmodium falciparum K1 isolate MRA-159 assessed as reversal of chloroquine resistance by measuring reduction in chloroquine IC50 at 500 nM relative to chloroquine alone.
Series [22] has as its system Plasmodium falciparum. Put plainly: Intrinsic antimalarial activity against chloroquine/artemisinin-resistant Plasmodium falciparum NHP4773 harboring CRT K76T mutant assessed as reduction in parasite viability at 500 nM. The series is classed as functional, organism-based.
Series [23] in a line: Aqueous kinetic solubility of compound in pH 7.4 solution incubated for 24 hrs. It is filed as physicochemical. The note with it: aqueous solution pH 7.4, pH 7.4; read-out: Kinetic_solubility.

The structures appear in SMILES notation. Values after ≈ are worked out from the molar mass of the structure shown. Active and inactive are the calls of the source. The rule behind the calls is not given here.

The EC50 is the concentration giving half of the maximal effect. For the molecule `N#CC(CCN1CCCCC1)(c1ccccc1)c1ccccc1`, the EC50 in [1] amounted to 295 nM. Also, the Ratio IC50 in series [2] was determined as 0.7; in series [6] it was 0.76; in series [11], 0.98; in [12] it was 0.7; in series [13], 1.2; in [16], 5.1. Also, the Ratio IC50 came to 1 in [17]; 12.2 in series [18]; 0.66 in series [19]; 0.74 in series [20]; 0.71 in [21]. Besides, the result in [3], in series [4], in [5], in series [7], in series [8] and in series [10] was inactive. Further, the result in [14], in [15] and in [22] was inactive. Also, in series [9], the Activity was 67%.
With `N[C@@H]1C2CCN(CC2)[C@@H]1C(c1ccccc1)c1ccccc1` (relative stereo), the Ratio IC50 in series [2] was 0.99; in [6], 0.94; in series [11], 0.99; in series [12], 0.97; in series [13], 1.1; in [16] it was 5.2. Further, the Ratio IC50 in [17] amounted to 0.93; in series [18], 17.4; in series [19], 0.98; in series [20], 1.04; in series [21], 0.93. The outcome in series [3], in series [4], in series [5], in series [7], in [8] and in series [10] was inactive. In addition, the result in series [14], in series [15] and in [22] was inactive. The Activity in series [9] turned out to be 52.5%.
Take `Clc1ccc2c(c1)C(N1CCNCC1)Cc1ccccc1S2` (stereo not given): the Ratio IC50 came to 0.76 in series [2]; 0.83 in series [6]; 0.93 in series [11]; 0.71 in series [12]; 1.14 in [13]; 4.8 in series [16]. The Ratio IC50 in series [17] came out at 0.88; in series [18], 12.4; in series [19], 0.73; in series [20] it was 0.73; in series [21], 0.69. The outcome in series [3], in series [4], in series [5], in [7], in series [8] and in [10] was inactive. Besides, the outcome in [14], in [15] and in [22] was inactive. Moreover, the Activity in series [9] turned out to be 79.6%. Besides, the solubility kinetic at 24 h in [23] amounted to 38.1 µg/mL (≈ 115 µM).
Regarding `NCC(c1ccccc1)c1ccccc1`, in series [1], the concentration for a half-maximal effect (EC50) was 200 nM. In addition, the Ratio IC50 in series [2] came out at 0.37; in series [6], 0.59; in series [11] it was 1.1; in series [12], 0.53; in series [13], 1.11; in series [16] it was 3.8. Moreover, the Ratio IC50 was 0.69 in series [17]; 8.4 in series [18]; 0.52 in series [19]; 0.54 in [20]; 0.45 in series [21]. Besides, the result in [3], in [4], in [5], in series [7], in series [8] and in series [10] was inactive. The outcome in series [14], in series [15] and in [22] was inactive. The Activity in series [9] was found to be 56.4%.
Turning to `c1ccc2c(c1)CC(N1CCNCC1)c1ccccc1S2` (stereo not given), the half-maximal effective concentration (EC50) in series [1] is 343 nM. Besides, the Ratio IC50 in series [2] is 0.68; in [6], 0.81; in series [11], 1; in series [12], 0.64; in series [13], 1.21; in series [16], 3.8. The Ratio IC50 in [17] worked out at 0.76; in [18], 9.3; in series [19], 0.68; in [20] it was 0.69; in series [21], 0.55. Besides, the outcome in [3], in [4], in series [5], in [7], in series [8] and in series [10] was inactive. Besides, the result in series [14], in [15] and in [22] was inactive. For the same molecule, the Activity in series [9] was found to be 69.8%. The solubility kinetic at 24 h in series [23] was 87.1 µg/mL (≈ 294 µM).
